In brackets after ≈: the same amount, converted by molar mass. Activity calls are given as the source filed them. No cut-off for these calls is given here.
Experiments:
[1] = Cytotoxicity against CHL cells assessed as cell viability at 0.064 mg/ml after 24 hrs by MTT assay; format: cell-based, Cricetulus griseus; settings: chinese hamster
Procedure, shortened: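 CHL fibroblasts seeded at about 5 × 10^4 cells/mL, incubated overnight at 37 °C, 5% CO2, then exposed to compound at different concentrations for 24 h. Viability read by MTT, absorbance at 570 nm, relative to cells in medium alone (100%). Triplicate.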

Staphylococcus aureus [2] = assay: Antibacterial activity against Staphylococcus aureus ATCC 29213 assessed as growth inhibition by agar dilution assay; format: functional
Procedure, shortened: (§1)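 Agar dilution MIC per CLSI (aerobic and anaerobic methods); compounds dissolved in DMSO, reference antibiotics in sterile water. MIC taken as lowest concentration with no visible growth; determined at least twice on separate days, higher value reported. Clinical isolate ranges summarized as MIC50/MIC90.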

Enterococcus faecalis = assay: microbe, parasite or virus in culture; format: functional; settings: ATCC 29212
[3] = Binding affinity to supercoiled pHOT-1 DNA assessed as unwinding of DNA helix by measuring distribution of topoisomers at 10 to 150 uM treated 15 mins prior to human topoisomerase 1 addition for 30 mins by agarose gel electrophoresis
[4] = molecular target: T1, DNA topoisomerase 1 (Escherichia coli (strain K12)) (UniProt P06612); assay: Inhibition of Escherichia coli topoisomerase 1-mediated pHOT-1 DNA relaxation at >90 uM treated with pHOT-1 substrate for 15 mins prior to enzyme addition for 30 mins by agarose gel electrophoresis
T1 sequence (whole entry): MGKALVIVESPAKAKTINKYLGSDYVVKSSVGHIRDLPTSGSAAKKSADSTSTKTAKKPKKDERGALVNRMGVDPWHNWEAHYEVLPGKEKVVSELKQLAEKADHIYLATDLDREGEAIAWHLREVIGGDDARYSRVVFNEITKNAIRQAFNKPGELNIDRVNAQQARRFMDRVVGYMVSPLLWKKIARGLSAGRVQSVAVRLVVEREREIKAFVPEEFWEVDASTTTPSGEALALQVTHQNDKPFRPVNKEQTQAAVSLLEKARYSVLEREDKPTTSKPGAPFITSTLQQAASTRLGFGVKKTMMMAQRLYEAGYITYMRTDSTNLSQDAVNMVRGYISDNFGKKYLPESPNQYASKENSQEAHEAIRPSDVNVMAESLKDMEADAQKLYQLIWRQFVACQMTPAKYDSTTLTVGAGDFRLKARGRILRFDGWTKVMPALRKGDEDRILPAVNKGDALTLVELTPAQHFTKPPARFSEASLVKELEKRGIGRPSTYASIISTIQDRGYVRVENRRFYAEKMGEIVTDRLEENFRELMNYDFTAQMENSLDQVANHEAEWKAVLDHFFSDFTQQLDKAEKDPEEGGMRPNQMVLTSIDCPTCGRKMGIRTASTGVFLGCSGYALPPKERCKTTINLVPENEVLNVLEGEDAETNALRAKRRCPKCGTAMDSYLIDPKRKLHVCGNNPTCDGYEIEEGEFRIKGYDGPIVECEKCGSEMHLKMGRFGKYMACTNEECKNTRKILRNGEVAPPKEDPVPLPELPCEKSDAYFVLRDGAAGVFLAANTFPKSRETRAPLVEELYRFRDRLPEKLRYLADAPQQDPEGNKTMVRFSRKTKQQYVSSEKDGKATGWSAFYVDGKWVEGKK

[5] = molecular target: DNA gyrase (Staphylococcus aureus) (UniProt P0A0K8+P20831); assay: Inhibition of Staphylococcus aureus DNA gyrase-mediated pHOT-1 supercoiling at 30 uM after 30 mins by agarose gel electrophoresis in presence of ATP; format: protein-complex assay
Sequence of DNA gyrase (Staphylococcus aureus) (P0A0K8 2-644 limits assumed): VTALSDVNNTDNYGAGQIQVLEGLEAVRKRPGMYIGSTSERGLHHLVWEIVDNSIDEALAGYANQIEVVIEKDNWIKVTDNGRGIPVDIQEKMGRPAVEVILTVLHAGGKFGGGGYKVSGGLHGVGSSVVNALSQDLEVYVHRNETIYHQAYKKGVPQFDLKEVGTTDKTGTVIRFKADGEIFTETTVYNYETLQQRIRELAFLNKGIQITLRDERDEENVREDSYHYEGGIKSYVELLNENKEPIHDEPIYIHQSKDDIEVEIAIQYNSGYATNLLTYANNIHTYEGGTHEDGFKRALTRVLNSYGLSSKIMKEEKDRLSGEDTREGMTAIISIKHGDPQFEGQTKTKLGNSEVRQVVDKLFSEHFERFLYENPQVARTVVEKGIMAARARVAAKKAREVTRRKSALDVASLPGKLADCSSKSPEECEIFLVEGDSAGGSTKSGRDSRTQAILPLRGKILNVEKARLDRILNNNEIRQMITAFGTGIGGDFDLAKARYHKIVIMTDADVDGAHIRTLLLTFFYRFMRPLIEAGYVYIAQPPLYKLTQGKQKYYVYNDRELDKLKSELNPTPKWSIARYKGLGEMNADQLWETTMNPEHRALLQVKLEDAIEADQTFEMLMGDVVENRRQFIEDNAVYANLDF
Sequence of DNA gyrase (Staphylococcus aureus) (P20831 whole entry partner): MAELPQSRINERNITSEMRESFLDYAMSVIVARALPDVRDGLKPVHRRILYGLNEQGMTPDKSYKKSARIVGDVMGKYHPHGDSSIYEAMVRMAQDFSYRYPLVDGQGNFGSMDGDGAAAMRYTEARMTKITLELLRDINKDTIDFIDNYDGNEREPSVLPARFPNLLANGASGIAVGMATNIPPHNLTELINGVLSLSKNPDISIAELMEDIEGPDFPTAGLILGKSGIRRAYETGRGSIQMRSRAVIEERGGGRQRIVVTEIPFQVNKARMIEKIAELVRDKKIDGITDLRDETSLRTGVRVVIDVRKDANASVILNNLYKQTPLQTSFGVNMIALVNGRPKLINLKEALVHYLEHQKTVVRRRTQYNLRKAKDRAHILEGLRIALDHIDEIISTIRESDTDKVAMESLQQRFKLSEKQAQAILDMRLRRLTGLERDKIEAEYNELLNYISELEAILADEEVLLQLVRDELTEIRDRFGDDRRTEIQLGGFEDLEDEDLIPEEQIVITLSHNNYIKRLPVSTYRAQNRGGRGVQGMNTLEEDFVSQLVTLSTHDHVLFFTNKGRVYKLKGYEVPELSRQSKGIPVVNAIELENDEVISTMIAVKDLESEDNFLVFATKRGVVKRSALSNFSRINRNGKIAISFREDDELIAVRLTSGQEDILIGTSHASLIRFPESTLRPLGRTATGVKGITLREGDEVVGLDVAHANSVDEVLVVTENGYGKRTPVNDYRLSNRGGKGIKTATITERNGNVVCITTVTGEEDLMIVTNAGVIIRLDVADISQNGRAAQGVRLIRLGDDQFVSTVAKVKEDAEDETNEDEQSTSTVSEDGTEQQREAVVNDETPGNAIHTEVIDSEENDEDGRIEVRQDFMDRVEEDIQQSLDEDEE
Procedure, shortened: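 Supercoiling: 100 ng relaxed pHOT-1 with 1 U S. aureus or E. coli gyrase and graded compound concentrations, ATP present, 37 °C for 30 min. Stopped with 10% SDS, 1% agarose electrophoresis, ethidium bromide staining, UV imaging; ciprofloxacin positive control.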

Pseudomonas aeruginosa [6] = assay: Antibacterial activity against Pseudomonas aeruginosa ATCC 27853 assessed as growth inhibition by agar dilution assay; format: functional; procedure, shortened: as §1
[7] = molecular target: T1, DNA topoisomerase 1 (Escherichia coli (strain K12)); assay: Inhibition of Escherichia coli topoisomerase 1 assessed as single stranded breaks using pHOT-1 DNA as substrate treated with substrate for 15 mins prior to enzyme addition for 30 mins by agarose gel electrophoresis
Bacillus cereus = assay: Antibacterial activity against Bacillus cereus ATCC 10231 assessed as growth inhibition by agar dilution assay; format: functional
Mus musculus = assay: In vivo acute toxicity in Kunming mouse assessed as mortality at 100 mg/kg, iv administered as single dose measured within 7 days; format: organism-based; design: dose 100 mg/kg, route intravenous; settings: 168 h
Procedure, shortened: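 Male and female adult Kunming mice (18−22 g) received a single intravenous injection at various doses (n = 10 per group, 200 μL per mouse). Compound was given in polyethylene glycol−water (1:1, v/v), and controls received vehicle alone. Mortality was recorded for 7 days. LD50 was estimated by probit analysis.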

Staphylococcus aureus [8] = assay: Antibacterial activity against methicillin-resistant Staphylococcus aureus assessed as growth inhibition by agar dilution assay; format: functional
Procedure, shortened: (§2)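 CLSI agar dilution MIC against aerobic and anaerobic strains. Test compounds were dissolved in DMSO and reference antibiotics in sterile water. MIC was taken as the lowest concentration showing no bacterial growth. Each MIC was determined at least twice on separate days, and the higher value was reported. E. coli PQ 37 was cultured in LA medium.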

[9] = Binding affinity to supercoiled pHOT-1 DNA assessed as unwinding of DNA helix by measuring distribution of topoisomers at 10 to 150 uM treated 15 mins prior to Escherichia coli topoisomerase 1 addition for 30 mins by agarose gel electrophoresis
Pseudomonas aeruginosa [10] = assay: Antibacterial activity against Pseudomonas aeruginosa assessed as growth inhibition by agar dilution assay; format: functional; procedure, shortened: as §2
Escherichia coli = assay: Antibacterial activity against Escherichia coli assessed as growth inhibition at <0.256 mg/ml by agar dilution assay; format: functional, organism-based

Cc1cc(O)c2c(c1)C(=O)c1c(I)c(O)c(I)c(O)c1C2=O
Activity [1]: Non-toxic
MIC (Staphylococcus aureus [2]): 8 µg/mL (≈ 15.3 µM)
MIC (Enterococcus faecalis): 16 µg/mL (≈ 30.6 µM)
Activity [3]: inactive
inhibition [4]: Active
inhibition [5]: Active
MIC (Pseudomonas aeruginosa [6]): > 256 µg/mL
Activity [7]: inactive
MIC (Bacillus cereus): 4 µg/mL (≈ 7.66 µM)
Activity (Mus musculus): Non-toxic
MIC (Staphylococcus aureus [8]): 4 µg/mL (≈ 7.66 µM)
Activity [9]: inactive
MIC (Pseudomonas aeruginosa [10]): > 256 µg/mL
growth inhibition (GI) (Escherichia coli): inactive
